In publication PMC3297693 (Journal of Medicinal Chemistry, 2012):
Entries after “also recorded” stand apart in the source; their conditions may differ. Counter-ions that a name gives are not always drawn.

Assays:
[1] = system: Renal; experiment: NCI 60 five-concentration screen, renal subpanel; type: cell-based; conditions: Homo sapiens, 48 h, read-out: TGI Renal
[2] = system: full NCI 60 cell panel; experiment: NCI 60 five-concentration screen, mean graph midpoint of all cell lines; type: cell-based; conditions: Homo sapiens, 48 h; for GI50: read-out: GI50 MG-MID (mean GI50); for IC (TGI): read-out: TGI MG-MID
[3] = target: tubulin (Bos taurus, UniProt Q6B856); experiment: Tubulin assembly assay; type: biochemical, Bovine; conditions: 10 μM tubulin, 20 min incubation at 30 °C
Chain of tubulin (Q6B856 whole entry): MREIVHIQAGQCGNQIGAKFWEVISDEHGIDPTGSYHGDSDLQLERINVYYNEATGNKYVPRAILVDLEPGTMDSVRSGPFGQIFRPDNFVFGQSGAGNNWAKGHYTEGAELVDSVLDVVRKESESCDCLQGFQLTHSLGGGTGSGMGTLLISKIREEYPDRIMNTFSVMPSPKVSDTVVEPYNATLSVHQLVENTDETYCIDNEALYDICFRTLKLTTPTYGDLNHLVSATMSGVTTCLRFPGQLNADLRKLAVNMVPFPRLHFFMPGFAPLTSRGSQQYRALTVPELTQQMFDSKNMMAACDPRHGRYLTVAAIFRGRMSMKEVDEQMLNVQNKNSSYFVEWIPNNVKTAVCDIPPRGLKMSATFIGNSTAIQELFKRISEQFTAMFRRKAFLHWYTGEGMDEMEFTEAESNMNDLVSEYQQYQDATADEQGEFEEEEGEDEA
Chain of tubulin (P81947 whole entry partner): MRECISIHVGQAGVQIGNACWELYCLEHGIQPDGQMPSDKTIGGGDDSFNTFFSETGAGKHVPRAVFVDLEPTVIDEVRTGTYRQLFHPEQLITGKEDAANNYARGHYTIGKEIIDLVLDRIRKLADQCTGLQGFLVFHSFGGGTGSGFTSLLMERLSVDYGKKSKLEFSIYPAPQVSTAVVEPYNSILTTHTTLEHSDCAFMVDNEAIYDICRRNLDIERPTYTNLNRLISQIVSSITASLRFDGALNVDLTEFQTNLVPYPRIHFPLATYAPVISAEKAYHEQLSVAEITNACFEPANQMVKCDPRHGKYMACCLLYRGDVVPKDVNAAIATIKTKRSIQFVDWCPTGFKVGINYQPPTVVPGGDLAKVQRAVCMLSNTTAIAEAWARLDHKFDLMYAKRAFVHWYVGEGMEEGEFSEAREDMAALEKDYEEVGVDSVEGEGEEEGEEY

[4] = system: Leukemia; experiment: cells; type: cell-based; conditions: Homo sapiens, 48 h, read-out: TGI Leukemia
[5] = system: NSCLC; experiment: NCI 60 five-concentration screen, NSCLC subpanel; type: cell-based; conditions: Homo sapiens, 48 h, read-out: TGI NSCLC
[6] = system: Colon; experiment: NCI 60 five-concentration screen, colon subpanel; type: cell-based; conditions: Homo sapiens, 48 h, read-out: GI50 Colon
[7] = system: CNS; experiment: cells; type: cell-based; conditions: Homo sapiens, 48 h, read-out: TGI CNS
[8] = system: Melanoma; experiment: NCI 60 five-concentration screen, melanoma subpanel; type: cell-based; conditions: Homo sapiens, 48 h, read-out: TGI Melanoma
[9] = system: Ovarian; experiment: NCI 60 five-concentration screen, ovarian subpanel; type: cell-based; conditions: Homo sapiens, 48 h, read-out: TGI Ovarian
[10] = system: Prostate; experiment: cells; type: cell-based; conditions: Homo sapiens, 48 h, read-out: TGI Prostate
[11] = system: Breast; experiment: NCI 60 five-concentration screen, breast subpanel; type: cell-based; conditions: Homo sapiens, 48 h, read-out: TGI Breast
[12] = system: HT-29 colon cancer cells; experiment: Cell cycle distribution by flow cytometry; type: cell-based, Human; conditions: HT-29 cells, 24 h
In short: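 HT-29 cells grown in RPMI 1640 with 10% FBS and 2 mM L-glutamine (37 °C, 5% CO2). Test compound was added from a 10 mmol/L DMSO stock (0.01% DMSO final; DMSO-only controls) for 24 h. Cells were fixed in 70% ethanol at −20 °C for ≥12 h, treated with RNase A (10 μg/mL, 37 °C, 30 min) and stained with PI (50 μg/mL). DNA content was read by flow cytometry; one experiment representative of three.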

[13] = system: HT-29 colon cancer cells; experiment: Cell viability by trypan blue exclusion; type: cell-based, Human; conditions: HT-29 cells, 24 h, 100 or 500 nM tested
In short: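 HT-29 cells in RPMI 1640/10% FBS/2 mM L-glutamine were plated at 2×10^4 cells/cm2. They were treated in triplicate for 24 h with 100 or 500 nM test compound (0.01% DMSO final; DMSO-only controls). Viable cells were counted by trypan blue exclusion. Values are means ± s.e.m. of three determinations.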

[14] = system: caspase proteases (DEVDase activity); experiment: DEVDase; type: cell-based, Human; conditions: HT-29 cells, 500 nM, 48 h
In short: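 HT-29 cells in RPMI 1640/10% FBS were exposed to 500 nM test compound for 48 h, with 0.01% DMSO and DMSO-only controls. DEVD-hydrolysing caspase (DEVDase) activity was measured fluorometrically in cell extracts. Values are means ± s.e.m. of four determinations.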

[15] = system: Akt(Ser473); experiment: Kinase phosphorylation by Western blotting: Akt; type: cell-based, Human; conditions: HeLa cells, 1 μM, 3 h
In short: (§1)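 HeLa cells in RPMI 1640/10% FBS/2 mM L-glutamine were exposed to 1 μM test compound for 3 h (0.01% DMSO). Lysates were cleared at 15,000 × g for 15 min and boiled 4 min, and 80 μg protein was run on SDS-PAGE. Proteins were blotted to nitrocellulose and probed with antibodies to total and phosphorylated kinase, then a peroxidase anti-rabbit IgG (1 h). Bands were detected by ECL chemiluminescence.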

[16] = system: mTOR(Ser2448); experiment: Kinase phosphorylation by Western blotting: mTOR; type: cell-based, Human; conditions: HeLa cells, 1 μM, 3 h
In short: as §1

[17] = system: ERK1/2(Thr202/Tyr204); experiment: Kinase phosphorylation by Western blotting: ERK1/2; type: cell-based, Human; conditions: HeLa cells, 1 μM, 3 h
In short: as §1

[18] = system: JNK(Thr183/Tyr185); experiment: Kinase phosphorylation by Western blotting: JNK; type: cell-based, Human; conditions: HeLa cells, 1 μM, 3 h
In short: as §1

[19] = system: p38MAPK(Thr180/Tyr182); experiment: Kinase phosphorylation by Western blotting: p38MAPK; type: cell-based, Human; conditions: HeLa cells, 1 μM, 3 h
In short: as §1

[20] = system: AMPK(Thr172); experiment: Kinase phosphorylation by Western blotting: AMPK; type: cell-based, Human; conditions: HeLa cells, 1 μM, 3 h
In short: as §1

Compound `Cc1nn2c(/C=C3/C(=O)Nc4ccc(F)cc43)c(C)nc2s1` [Compound 7] has an IC (TGI) [1] of 91.2 µM, a GI50 [2] of 15.1 µM and an IC (TGI) [2] of 91.2 µM.

Compound `Cc1nn2c(/C=C3/C(=O)Nc4ccc(F)cc43)c(-c3ccc(Cl)cc3)nc2s1` [Compound 17] has a GI50 [2] of 37.1 µM and an IC (TGI) [2] of 93.3 µM.

In the case of `O=C1Nc2ccc(Cl)cc2C1=Cc1c(-c2ccccn2)nc2sccn12` [Compound 29], the GI50 [2] is reported as 0.83 µM and the “Inhibition of tubulin assembly IC50 (μM) ± SD” value [3] is reported as “an IC50 could not be obtained”.

Compound `COc1nc2sccn2c1/C=C1/C(=O)Nc2cc(Cl)ccc21` [Compound 36] has a GI50 [2] of 0.44 µM and an IC (TGI) [2] of 31.6 µM.

`CC[C@]1(O)C[C@H]2CN(CCc3c([nH]c4ccccc34)[C@@](C(=O)OC)(c3cc4c(cc3OC)N(C=O)[C@H]3[C@@](O)(C(=O)OC)[C@H](OC(C)=O)[C@]5(CC)C=CCN6CC[C@]43[C@@H]65)C2)C1` [Vincristine sulfate, reference compound] gave an IC (TGI) [4] of 15.8 µM, an IC (TGI) [5] of 15.8 µM and a GI50 [6] of 0.1 µM. The IC (TGI) [7] was 6.31 µM, the IC (TGI) [8] was 7.94 µM and the IC (TGI) [9] was 19.9 µM. The IC (TGI) [1] was 19.9 µM, the IC (TGI) [10] was 6.31 µM and the IC (TGI) [11] was 7.94 µM. It also gave a GI50 [2] of 0.2 µM and an IC (TGI) [2] of 10 µM.

`COc1nc2sccn2c1/C=C1/C(=O)Nc2ccc(Cl)cc21` [Compound 35] gave a GI50 [2] of 2.82 µM and an IC (TGI) [2] of 55 µM.

`COc1ccc2c(c1)/C(=C\c1c(-c3ccccn3)nc3sccn13)C(=O)N2` [Compound 31] was tested, and the IC (TGI) [4] was 0.58 µM, the IC (TGI) [2] was 3.39 µM and the “concentration that induced accumulation of cells in the G2/M phase” value [12] was 100 nM. The “concentration that triggered cell death (reduction in cell viability)” value [13] was 100 nM, the “activity of effector caspases (DEVDase activity)” value [14] was “significantly increased” and the “Akt(Ser473) phosphorylation” value [15] was “strongly reduced; also recorded: selectively and strongly inhibited”. The “mTOR(Ser2448) phosphorylation” value [16] was “no significant effect”, the “ERK1/2(Thr202/Tyr204) phosphorylation/activation” value [17] was “slightly decreased” and the “JNK(Thr183/Tyr185) phosphorylation/activation” value [18] was “slightly decreased”. The “p38MAPK(Thr180/Tyr182) phosphorylation/activation” value [19] was “slightly decreased” and the “AMPK(Thr172) phosphorylation” value [20] was “only slightly inhibited”.

Work on `COc1nc2sccn2c1/C=C1/C(=O)N(C)c2ccccc21` [Compound 40] yielded an IC (TGI) [9] of 72.4 µM, a GI50 [2] of 6.31 µM and an IC (TGI) [2] of 72.4 µM.

`COc1nc2sccn2c1C=C1C(=O)Nc2ccc(F)cc21` [Compound 37] was tested, and the IC (TGI) [4] was 52.5 µM, the GI50 [2] was 5.01 µM and the IC (TGI) [2] was 52.5 µM.

`O=C1Nc2ccccc2/C1=C\c1c(-c2ccccn2)nc2sccn12` [Compound 28] gave a GI50 [2] of 1.15 µM and an IC (TGI) [2] of 50.1 µM.

In the case of `COc1ccc2c(c1)/C(=C\c1c(-c3ccc(C)cc3)nc3sc(C)cn13)C(=O)N2C` [Compound 13], the GI50 [2] is reported as 13.8 µM.

`COc1cc(-c2nc3sc(C)cn3c2/C=C2/C(=O)Nc3ccccc32)c(Br)c(OC)c1OC` [Compound 24] showed a GI50 [2] of 28.8 µM and an IC (TGI) [2] of 77.6 µM.
